We go through 13 compounds from ChEMBL document CHEMBL1145628, “New tetrazole-based selective anandamide uptake inhibitors” (Bioorg Med Chem Lett, 2008).

A value given as a limit tells only on which side of the number the result lay.

Test [1] addresses T1, Fatty-acid amide hydrolase 1 (Rattus norvegicus, UniProt P97612).
T1 sequence (P97612 whole entry): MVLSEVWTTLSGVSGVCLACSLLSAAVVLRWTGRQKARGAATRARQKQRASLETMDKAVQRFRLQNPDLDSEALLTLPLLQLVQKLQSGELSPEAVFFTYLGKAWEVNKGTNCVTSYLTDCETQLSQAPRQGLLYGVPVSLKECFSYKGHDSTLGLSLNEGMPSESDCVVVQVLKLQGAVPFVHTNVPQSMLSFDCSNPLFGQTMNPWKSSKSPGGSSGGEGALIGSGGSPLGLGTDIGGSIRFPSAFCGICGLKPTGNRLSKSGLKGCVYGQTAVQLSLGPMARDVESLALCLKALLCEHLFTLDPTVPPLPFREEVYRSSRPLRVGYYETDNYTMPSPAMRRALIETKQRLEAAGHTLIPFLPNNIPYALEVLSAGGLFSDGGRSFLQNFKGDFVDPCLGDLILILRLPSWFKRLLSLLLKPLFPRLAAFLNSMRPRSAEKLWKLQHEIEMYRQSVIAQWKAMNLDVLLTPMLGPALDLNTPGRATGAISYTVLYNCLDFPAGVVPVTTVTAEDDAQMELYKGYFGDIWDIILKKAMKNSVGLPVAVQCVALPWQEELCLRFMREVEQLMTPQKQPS
The test is described as follows: Inhibition of rat brain FAAH mediated [14C]anandamide hydrolysis. In a few lines:
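Hydrolysis of [14C]anandamide was measured with rat brain membranes as the enzyme source; means of n = 4.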

The subject of the next test is RBL-2H3. The test is described as follows: Inhibition of [14C]anandamide uptake in rat RBL-2H3. The test is classed as functional, cell-based. In a few lines: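 Uptake of [14C]anandamide was measured in intact RBL-2H3 cells; means of n = 4.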
Test [2] is described as follows: Inhibition of human MAGL mediated [14C]2-AG hydrolysis in COS cell. The class given is cell-based. In a few lines: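 Enzyme source was cytosolic fractions of COS cells (MAGL-expressing), with hydrolysis of [14C]2-AG as the read-out; means of 4 determinations.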
Test [3] concerns the target T2, Diacylglycerol lipase-alpha (Homo sapiens, UniProt Q9Y4D2).
T2 sequence (Q9Y4D2 whole entry): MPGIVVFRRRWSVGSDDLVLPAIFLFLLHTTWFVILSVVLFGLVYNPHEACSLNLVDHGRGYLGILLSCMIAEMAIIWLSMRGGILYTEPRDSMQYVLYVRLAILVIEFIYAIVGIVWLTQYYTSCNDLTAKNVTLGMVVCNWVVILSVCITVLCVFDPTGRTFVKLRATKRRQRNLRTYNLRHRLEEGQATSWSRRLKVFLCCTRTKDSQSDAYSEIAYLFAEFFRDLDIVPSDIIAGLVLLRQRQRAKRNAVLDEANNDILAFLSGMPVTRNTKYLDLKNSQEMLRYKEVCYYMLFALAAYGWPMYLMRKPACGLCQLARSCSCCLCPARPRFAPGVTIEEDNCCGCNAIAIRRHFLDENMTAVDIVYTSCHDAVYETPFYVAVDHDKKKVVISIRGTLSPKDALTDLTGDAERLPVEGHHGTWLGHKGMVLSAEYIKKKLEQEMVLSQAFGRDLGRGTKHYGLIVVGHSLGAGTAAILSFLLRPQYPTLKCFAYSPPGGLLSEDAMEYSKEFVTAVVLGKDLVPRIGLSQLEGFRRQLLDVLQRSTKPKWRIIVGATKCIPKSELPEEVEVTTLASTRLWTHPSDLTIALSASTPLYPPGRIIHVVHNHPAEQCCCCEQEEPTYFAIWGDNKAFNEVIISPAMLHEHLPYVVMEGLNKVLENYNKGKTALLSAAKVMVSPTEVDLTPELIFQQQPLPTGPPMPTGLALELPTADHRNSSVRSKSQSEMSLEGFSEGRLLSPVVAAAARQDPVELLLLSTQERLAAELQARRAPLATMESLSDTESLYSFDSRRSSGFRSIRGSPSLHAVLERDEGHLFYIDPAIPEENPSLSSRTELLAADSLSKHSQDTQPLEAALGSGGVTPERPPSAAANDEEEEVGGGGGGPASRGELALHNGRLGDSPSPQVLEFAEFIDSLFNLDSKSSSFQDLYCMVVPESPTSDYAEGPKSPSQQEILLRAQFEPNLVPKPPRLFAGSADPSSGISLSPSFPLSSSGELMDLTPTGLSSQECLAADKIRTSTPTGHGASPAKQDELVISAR
As to the kind of experiment: Inhibition of human DAGLalpha mediated sn-1-[14C]oleoyl-2-arachidonoyl-glycerol hydrolysis to 2-AG in COS cell. In a few lines:
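Substrate: sn-1-[14C]oleoyl-2-arachidonoyl-glycerol. Conversion into 2-AG and [14C]oleic acid was followed using membranes of COS cells overexpressing human recombinant DAGLα; n = 4 means.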

In the next test the target is Cannabinoid receptor 1 (Homo sapiens, UniProt P21554). The test is described as follows: Binding affinity to human CB1 receptor expressed in COS cells. The class given is cell-based. In a few lines: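 Tested at CB1 receptors in transfected COS cells; means of 4 separate determinations.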
The target in another test is Cannabinoid receptor 2 (Homo sapiens, UniProt P34972). The test is described as follows: Binding affinity to human CB2 receptor expressed in COS cells. The class given is cell-based. Put shortly:
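Human CB2 receptor expressed by transfection in COS cells. Each value is the mean of 4 separate determinations.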

For test [4], the target named is Transient receptor potential cation channel subfamily A member 1 (Rattus norvegicus, UniProt Q6RI86). The test is described as follows: Agonist activity at rat TRPA1 channel expressed in human HEK293 cells assessed as elevation in intracellular calcium flux. The class given is functional, cell-based. In a few lines: (§1)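 Stably rat TRPA1-transfected HEK-293 cells, grown 3 days, were loaded with 4 µM Fluo4-AM plus 0.02% Pluronic for 1 h at room temperature. They were washed and resuspended in Tyrode's buffer pH 7.4, and [Ca2+]i was read under stirring (ex 488/em 516 nm) before and after compound addition. EC50 is the half-maximal [Ca2+]i rise. Efficacy (100 µM compound) is expressed relative to 100 µM mustard oil; n = 4 means.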
Background: Calcium assays in cells follow changes in intracellular calcium, usually with a dye or a luminescent sensor.

For test [5], the target named is Transient receptor potential cation channel subfamily A member 1 (Rattus norvegicus) (UniProt Q6RI86). The test is described as follows: Agonist activity at rat TRPA1 channel expressed in human HEK293 cells assessed as elevation in intracellular calcium flux at 100 uM relative to mustard oil. The class given is functional, cell-based. Put shortly:
as §1

In test [6] the target is T3, Transient receptor potential cation channel subfamily V member 1 (Homo sapiens, UniProt Q8NER1). As to the kind of experiment: Agonist activity at human TRPV1 channel expressed in human HEK293 cells assessed as elevation in intracellular calcium flux. The test is classed as functional, cell-based. Put shortly:
(§2)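 HEK-293 cells overexpressing TRPV1 were used, with intracellular Ca2+ elevation as the read-out. The single-point value is the effect of 10 µM compound as percent of the Ca2+ response to 4 µM ionomycin. Data are means of 4 separate determinations.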

Test [7] deals with T3, Transient receptor potential cation channel subfamily V member 1. The test is described as follows: Agonist activity at human TRPV1 channel expressed in human HEK293 cells assessed as elevation in intracellular calcium flux at 10 uM relative to ionomycin. The test is classed as functional, cell-based. In a few lines:
as §2

T3 sequence (Q8NER1 whole entry): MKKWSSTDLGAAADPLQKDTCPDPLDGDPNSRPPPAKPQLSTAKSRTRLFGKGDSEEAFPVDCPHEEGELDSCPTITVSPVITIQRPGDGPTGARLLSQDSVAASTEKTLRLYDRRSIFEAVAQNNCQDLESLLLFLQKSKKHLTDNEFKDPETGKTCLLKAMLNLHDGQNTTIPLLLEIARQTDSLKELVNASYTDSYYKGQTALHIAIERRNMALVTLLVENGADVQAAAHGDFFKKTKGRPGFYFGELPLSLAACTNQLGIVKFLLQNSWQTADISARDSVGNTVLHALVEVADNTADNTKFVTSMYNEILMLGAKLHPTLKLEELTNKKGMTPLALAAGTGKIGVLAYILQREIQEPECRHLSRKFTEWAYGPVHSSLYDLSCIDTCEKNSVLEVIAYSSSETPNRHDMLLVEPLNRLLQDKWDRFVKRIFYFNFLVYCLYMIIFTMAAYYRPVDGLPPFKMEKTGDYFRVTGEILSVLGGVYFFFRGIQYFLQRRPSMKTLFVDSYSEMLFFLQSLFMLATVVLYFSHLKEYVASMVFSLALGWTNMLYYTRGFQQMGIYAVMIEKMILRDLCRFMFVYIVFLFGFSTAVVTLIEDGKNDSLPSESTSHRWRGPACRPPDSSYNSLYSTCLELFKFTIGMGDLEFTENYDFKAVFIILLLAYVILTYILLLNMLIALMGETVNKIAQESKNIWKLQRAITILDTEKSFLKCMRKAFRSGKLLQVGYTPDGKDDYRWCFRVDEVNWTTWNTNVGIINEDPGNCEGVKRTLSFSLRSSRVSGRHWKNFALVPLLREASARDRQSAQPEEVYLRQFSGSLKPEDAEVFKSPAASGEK
Cannabinoid receptor 1, sequence (P21554 whole entry): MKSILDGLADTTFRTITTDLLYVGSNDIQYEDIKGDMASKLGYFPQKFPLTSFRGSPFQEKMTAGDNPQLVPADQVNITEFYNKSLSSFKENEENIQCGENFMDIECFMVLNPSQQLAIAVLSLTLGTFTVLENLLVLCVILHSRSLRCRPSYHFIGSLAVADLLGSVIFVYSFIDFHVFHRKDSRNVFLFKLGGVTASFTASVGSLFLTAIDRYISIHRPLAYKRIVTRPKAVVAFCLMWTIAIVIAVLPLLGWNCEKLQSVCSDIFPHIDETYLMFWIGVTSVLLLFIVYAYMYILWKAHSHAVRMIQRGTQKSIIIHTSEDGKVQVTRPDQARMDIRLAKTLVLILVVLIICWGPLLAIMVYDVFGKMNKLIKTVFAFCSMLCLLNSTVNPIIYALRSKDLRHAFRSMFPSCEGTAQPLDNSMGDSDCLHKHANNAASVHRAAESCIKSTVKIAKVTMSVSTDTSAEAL
Cannabinoid receptor 2, sequence (P34972 whole entry): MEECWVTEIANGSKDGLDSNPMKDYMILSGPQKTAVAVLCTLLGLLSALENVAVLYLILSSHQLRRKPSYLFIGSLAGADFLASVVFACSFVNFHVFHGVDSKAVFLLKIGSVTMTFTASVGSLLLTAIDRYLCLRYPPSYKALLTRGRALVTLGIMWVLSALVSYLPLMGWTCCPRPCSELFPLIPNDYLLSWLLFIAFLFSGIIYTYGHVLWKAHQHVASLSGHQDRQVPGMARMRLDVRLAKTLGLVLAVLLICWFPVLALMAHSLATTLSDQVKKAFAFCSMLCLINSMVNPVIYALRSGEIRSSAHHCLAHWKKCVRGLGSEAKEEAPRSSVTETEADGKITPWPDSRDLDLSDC
Transient receptor potential cation channel subfamily A member 1, sequence (Q6RI86 whole entry): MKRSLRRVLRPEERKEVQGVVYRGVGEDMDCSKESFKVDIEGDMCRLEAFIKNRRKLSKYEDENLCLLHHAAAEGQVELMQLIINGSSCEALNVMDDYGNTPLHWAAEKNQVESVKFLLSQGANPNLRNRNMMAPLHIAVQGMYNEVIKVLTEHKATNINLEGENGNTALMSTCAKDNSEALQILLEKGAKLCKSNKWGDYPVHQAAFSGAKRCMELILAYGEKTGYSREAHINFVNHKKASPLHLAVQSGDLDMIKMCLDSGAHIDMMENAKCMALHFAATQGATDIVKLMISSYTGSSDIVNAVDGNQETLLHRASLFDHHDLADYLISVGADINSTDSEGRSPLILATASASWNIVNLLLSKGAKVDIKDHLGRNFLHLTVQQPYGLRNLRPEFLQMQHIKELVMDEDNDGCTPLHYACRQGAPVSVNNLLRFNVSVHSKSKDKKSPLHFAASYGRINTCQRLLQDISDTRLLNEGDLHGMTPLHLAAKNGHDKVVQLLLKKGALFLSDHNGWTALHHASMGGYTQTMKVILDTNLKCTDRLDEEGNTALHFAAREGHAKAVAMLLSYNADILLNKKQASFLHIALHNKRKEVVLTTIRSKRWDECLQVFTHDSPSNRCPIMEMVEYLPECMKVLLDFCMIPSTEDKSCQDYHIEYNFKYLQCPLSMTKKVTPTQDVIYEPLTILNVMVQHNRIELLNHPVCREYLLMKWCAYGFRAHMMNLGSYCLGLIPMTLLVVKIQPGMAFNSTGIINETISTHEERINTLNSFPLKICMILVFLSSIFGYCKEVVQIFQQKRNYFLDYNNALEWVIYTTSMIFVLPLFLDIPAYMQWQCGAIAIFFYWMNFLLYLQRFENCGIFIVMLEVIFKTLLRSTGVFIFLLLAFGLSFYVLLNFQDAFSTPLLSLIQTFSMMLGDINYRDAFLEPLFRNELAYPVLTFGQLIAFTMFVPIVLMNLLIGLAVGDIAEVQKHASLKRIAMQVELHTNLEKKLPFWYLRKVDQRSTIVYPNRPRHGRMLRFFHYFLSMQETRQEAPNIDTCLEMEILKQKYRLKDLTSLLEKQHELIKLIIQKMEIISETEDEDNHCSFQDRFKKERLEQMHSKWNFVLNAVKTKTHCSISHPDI
Transient receptor potential cation channel subfamily A member 1 (Rattus norvegicus), sequence (Q6RI86 whole entry): as above

On to `CC(C)Cn1nnc(CNC(=O)c2ccc(-c3ccccc3)cc2)n1`, for which the IC50 – broadly, the midpoint of a concentration-inhibition curve – in test [1] is more than 50 µM; with RBL-2H3 it was more than 25 µM; in [2], more than 10 µM; in test [3], more than 10 µM. For the same compound, the inhibitory constant (Ki) at Cannabinoid receptor 1 and at Cannabinoid receptor 2 was more than 10 µM throughout. Moreover, the EC50 (as a rule, the concentration giving half of the maximal effect) in [4] was more than 100 µM; in [6], 53.5 µM. Moreover, the Efficacy in [5] stood at 0%; in test [7], 10.2%.

Regarding `COC(=O)Cn1nnc(Cc2ccc(-c3ccccc3)cc2)n1`, the IC50 in test [1] was more than 50 µM; with RBL-2H3, more than 25 µM; in [2], more than 10 µM; in test [3] it was more than 10 µM. The inhibition constant Ki (in general, the dissociation constant of the complex between target and ligand, obtained from inhibition or displacement) is more than 10 µM on Cannabinoid receptor 1 and 8.1 µM on Cannabinoid receptor 2. In addition, the EC50 in test [4] and in test [6] was more than 100 µM throughout. In addition, the Efficacy turned out to be 36% in [5] and 0% in test [7].

Regarding `CC(C)Cn1nnc(Cc2ccc(-c3ccccc3)cc2)n1`, the IC50 in test [1] was more than 50 µM; in the test with RBL-2H3, more than 25 µM; in [2], more than 10 µM; in [3], more than 10 µM. The Ki at Cannabinoid receptor 1 worked out at 1.6 µM; on Cannabinoid receptor 2, 4.7 µM. Further, the half-maximal effective concentration (EC50) in test [4] is 26.3 µM; in test [6], 10 µM. Besides, the Efficacy was determined as 136% in test [5] and 20.7% in test [7].

As to `CN(C)C(=O)Cn1nnnc1Cc1ccc(-c2ccccc2)cc1`, the IC50 was more than 50 µM in test [1], 5.1 µM with RBL-2H3, more than 10 µM in test [2] and more than 10 µM in test [3]. Moreover, the inhibition constant (Ki) on Cannabinoid receptor 1 and at Cannabinoid receptor 2 was more than 10 µM each time. Besides, the EC50 in [4] and in test [6] was more than 100 µM throughout. Moreover, the results for the Efficacy in [5] and in [7] were 0% and 4%, respectively.

With `CC(=O)Cn1nnnc1Cc1ccc(-c2ccccc2)cc1`, the 50% inhibitory concentration (IC50) is more than 50 µM in test [1], 5 µM in the test on RBL-2H3, more than 10 µM in test [2] and more than 10 µM in test [3]. Also, the Ki at Cannabinoid receptor 1 and on Cannabinoid receptor 2 was more than 10 µM in each case. The EC50 in test [4] and in test [6] was more than 100 µM in each case. Besides, the values for the Efficacy in test [5] and in test [7] were 11.4% and 0%, respectively.

As for `COC(=O)Cn1nnnc1CNC(=O)c1ccc(-c2ccccc2)cc1`, the half-inhibitory concentration (IC50) in test [1] was more than 50 µM; with RBL-2H3, more than 25 µM; in test [2], more than 10 µM; in test [3], more than 10 µM. The inhibitory constant (Ki) at Cannabinoid receptor 1 and on Cannabinoid receptor 2 was more than 10 µM each time. The results for the concentration giving a half-maximal response (EC50) in test [4] and in [6] were more than 100 µM and 29.6 µM, respectively. The figures for the Efficacy in test [5] and in test [7] were 0% and 8.6%, respectively.

For `N#CCn1nnc(CNC(=O)c2ccc(-c3ccccc3)cc2)n1`, the IC50 in [1] is more than 50 µM; in the test with RBL-2H3 it was more than 25 µM; in [2] it was more than 10 µM; in test [3], more than 10 µM. The Ki at Cannabinoid receptor 1 and on Cannabinoid receptor 2 was more than 10 µM in each case. Also, the half-maximal effective concentration (EC50) in [4] and in test [6] was more than 100 µM throughout. Also, the Efficacy in [5] worked out at 0%; in test [7], 2.6%.

Take `CC(C)Cn1nnnc1Cc1ccc(-c2ccccc2)cc1`: the IC50 in test [1] is more than 50 µM; in the test with RBL-2H3, more than 25 µM; in [2], more than 10 µM; in test [3], more than 10 µM. The Ki at Cannabinoid receptor 1 is more than 10 µM; on Cannabinoid receptor 2, 7.7 µM. The EC50 in [4] and in test [6] was more than 100 µM in each case. The Efficacy in test [5] is 50.8%; in test [7], 4.7%.

Take `CN(C)C(=O)Cn1nnc(Cc2ccc(-c3ccccc3)cc2)n1`: the IC50 in test [1] was more than 50 µM; in the test on RBL-2H3, more than 25 µM; in test [2] it was more than 10 µM; in test [3] it was more than 10 µM. The Ki on Cannabinoid receptor 1 and on Cannabinoid receptor 2 was more than 10 µM throughout. Further, the half-maximal effective concentration (EC50) in test [4] and in test [6] was more than 100 µM in each case. Moreover, the Efficacy was 0% in test [5] and 5.3% in test [7].

For the compound `CC(=O)Cn1nnc(CNC(=O)c2ccc(-c3ccccc3)cc2)n1`, the half-maximal inhibitory concentration (IC50) is more than 50 µM in [1], more than 25 µM in the test with RBL-2H3, more than 10 µM in test [2] and more than 10 µM in test [3]. For the same compound, the inhibition constant (Ki) at Cannabinoid receptor 1 and on Cannabinoid receptor 2 was more than 10 µM in each case. The EC50 in test [4] and in [6] was more than 100 µM in each case. Moreover, the Efficacy in test [5] stood at 14%; in test [7], 0%.

`N#CCn1nnc(Cc2ccc(-c3ccccc3)cc2)n1`: the half-inhibitory concentration (IC50) in test [1] was more than 50 µM; in the test on RBL-2H3 it was 5.1 µM; in [2] it was more than 10 µM; in test [3], more than 10 µM. In addition, the inhibition constant (Ki) on Cannabinoid receptor 1 is more than 10 µM; at Cannabinoid receptor 2, 6.2 µM. The values for the half-maximal effective concentration (EC50) in test [4] and in test [6] were 16.2 µM and more than 100 µM, respectively. For the same compound, the Efficacy in [5] came to 102%; in test [7], 0%.

Take `COC(=O)Cn1nnnc1Cc1ccc(-c2ccccc2)cc1`: the half-inhibitory concentration (IC50) was more than 50 µM in [1], 4.9 µM in the test on RBL-2H3, more than 10 µM in [2] and more than 10 µM in test [3]. Further, the Ki at Cannabinoid receptor 1 and on Cannabinoid receptor 2 was more than 10 µM in each case. The EC50 in [4] and in test [6] was more than 100 µM throughout. Also, the Efficacy in [5] and in [7] was 0% each time.

Take `CC(=O)Cn1nnc(Cc2ccc(-c3ccccc3)cc2)n1`: the IC50 in test [1] is more than 50 µM; in the test with RBL-2H3, more than 25 µM; in [2], more than 10 µM; in [3], more than 10 µM. Further, the Ki on Cannabinoid receptor 1 is more than 10 µM; on Cannabinoid receptor 2, 5.2 µM. The EC50 in [4] and in test [6] was more than 100 µM each time. Also, the Efficacy in [5] came to 61.4%; in test [7], 0%.
